Screening data (PubChem BioAssay)
AF4-AF9 inh = blocks AF4 peptide binding to human AF9. P42568. AlphaScreen, biotin-AF4 peptide binding to FLAG-AF9. inhibition, % at 10 µM. actives 0.47% (n = 350,000). AID 651704;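 active means every replicate reaching a set inhibition limit, whatever the replicate mean, cut at about 25% in these data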
RAD54 inh = inhibitors of human RAD54 branch migration | inhibition, % at 10.4 µM | RAD54 Holliday junction branch migration, FAM/BHQ fluorescence | AID 602329 | actives 0.14% (n = 360,000);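 active means mean normalized replicate activity at least 40 and at least half of replicates scoring 40 or more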;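 further: inhibitors cause a drop in the FAM fluorescence signal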
E-sel inducer = E-selectin induction on HUVECs | P16581 | HUVEC E-selectin immunofluorescence imaging; normalized: neutral wells 0, TNF-alpha wells 100 | activation, % at 7.58 µM | actives 0.37% (n = 260,000) | AID 686992;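 active means mean E-selectin-positive cell signal at least 10% of the positive control, reached in at least 60% of replicates, without over 20% cell loss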
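Test system: HUVEC | Signal: Immunofluorescence imaging | Read-out: Percent E-selectin-positive cells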
RAD52 anneal inh = blocks human RAD52 DNA annealing; P43351; recombinant RAD52 DNA annealing, FRET fluorescence; inhibition, % at 18.7 µM; actives 0.46% (n = 360,000); AID 651710;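 active means every replicate showing at least 50% inhibition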
Target sequence (P43351 whole entry, looked up): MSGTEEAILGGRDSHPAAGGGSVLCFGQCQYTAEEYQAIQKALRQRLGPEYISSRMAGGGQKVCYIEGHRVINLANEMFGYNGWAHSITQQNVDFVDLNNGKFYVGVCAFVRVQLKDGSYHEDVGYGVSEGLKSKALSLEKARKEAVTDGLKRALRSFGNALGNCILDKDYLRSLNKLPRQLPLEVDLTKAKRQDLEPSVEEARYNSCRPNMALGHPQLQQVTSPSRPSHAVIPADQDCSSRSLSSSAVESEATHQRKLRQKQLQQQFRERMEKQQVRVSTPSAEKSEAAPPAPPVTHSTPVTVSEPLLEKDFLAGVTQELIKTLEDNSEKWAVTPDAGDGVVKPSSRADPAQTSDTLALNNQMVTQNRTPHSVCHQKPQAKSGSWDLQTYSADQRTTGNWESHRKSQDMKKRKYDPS
GSIS activator = primary screen for activators of insulin secretion dependent on glucose, INS-1E cells, GLuc reporter luminescence. INS-1E GLuc reporter insulin secretion, 2-3 h. activation, % at 16.6 µM. actives 0.61% (n = 370,000). AID 743287;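 active means lowest replicate activation of at least 40%, so every replicate reaches that level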
rRNA inh HTS = selective bacterial rRNA inhibition in E. coli; E. coli WT GFP vs humanized-ribosome RFP mutants, fluorescence, 24 h; active compounds read low; DMSO median 0, no signal -100; GFP signal change (wild-type ribosome), % (test concentration not listed); actives 1.6% (n = 350,000); AID 720706;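 active means significant combined selectivity score with lowered wild-type GFP, culture density cut under 30%, mutant RFP and density less affected; inactive means any of these conditions unmet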
Of the large screens only hits and unclear results are named; the others gave an inactive call. Most compounds without a hit are left out; they make up all but 2.6% or so of the library.

Cc1nnc(Sc2cc(NCCCO)c([N+](=O)[O-])c3nonc23)s1	GSIS activator 74.6 (no result: RAD54 inh)
CC(/C=C1\SC(=S)N(NS(=O)(=O)c2ccc(C)cc2)C1=O)=C\c1ccccc1	none
CCOC(=O)C1=C(COC(=O)/C=C/c2ccc(O)c(OC)c2)NC(=O)NC1C (centres undefined)	GSIS activator 59 (no result: RAD54 inh, E-sel inducer)
O=C(NN1CCCCC1)c1cnn2c(C(F)F)cc(-c3ccccc3)nc12	none (no result: RAD54 inh, E-sel inducer)
C[C@@H]1CN([C@H](C)CO)C(=O)Cc2cc(NS(C)(=O)=O)ccc2O[C@H]1CN(C)Cc1ccccc1	none
C/C=C/c1ccc2c(c1)O[C@@H](CN(C)C)[C@H](C)CN([C@@H](C)CO)S2(=O)=O	none
CN1CCN(c2ccc(-c3cccc(NC(=O)COc4ccc(Cl)cc4)c3)nn2)CC1	rRNA inh HTS -30
COc1ccc2c(c1)CC(N1CCN(C)CC1)c1cc(OC)ccc1S2 (centres undefined)	none (no result: RAD54 inh, E-sel inducer)
CNc1nc(Nc2ccc(C(=O)OC)cc2)c2sccc2n1	none (no result: AF4-AF9 inh, E-sel inducer, RAD52 anneal inh, GSIS activator, rRNA inh HTS)
Cc1ccc(-n2c(C3CC3c3ccc(Cl)cc3)n[nH]c2=S)cc1 (centres undefined)	rRNA inh HTS -33 (no result: E-sel inducer)
O=C(Nc1nonc1NC(=O)c1cccs1)c1cccs1	GSIS activator 132.6 (no result: RAD54 inh)
CN1CCN(CC(O)Cn2c3ccccc3c3ccccc32)CC1 (centres undefined)	none (no result: GSIS activator)
OCCCNc1nc(-c2ccccc2)c2cc(Br)ccc2n1	GSIS activator 54.9
O=C(N[C@H]1CC[C@H](CCNS(=O)(=O)c2ccc(F)cc2)O[C@@H]1CO)c1ccccn1	none
Cc1noc(C)c1NC(=O)N(C)C[C@@H]1OCCCC[C@@H](C)Oc2ccc(NC(=O)Cc3ccccc3)cc2C(=O)N([C@H](C)CO)C[C@H]1C	none
N/C(Cc1ccc(Cl)cc1Cl)=N\OC(=O)Cc1ccccc1	none
COc1ccc(CN(C)C[C@H]2Oc3ccc(NS(=O)(=O)c4cccs4)cc3CC(=O)N([C@H](C)CO)C[C@@H]2C)cc1	none (no result: RAD54 inh, E-sel inducer)
CCn1c(CNc2ccc(Cl)cc2)nnc1SCC#N	E-sel inducer 56 (no result: RAD54 inh)
CC1(CCc2ccccc2)NC(=O)N(CC(=O)Nc2ccc(S(N)(=O)=O)cc2)C1=O (centres undefined)	none (no result: RAD54 inh, E-sel inducer)
CCOC(=O)c1c(NC(=O)c2c(Br)cnn2C)c(C#N)nn1-c1ccccc1	rRNA inh HTS -29 (no result: E-sel inducer)
CN(C)CC(=O)N1CCCCN2[C@H](CO)[C@H](c3ccc(/C=C/c4ccccc4)cc3)[C@H]2C1	RAD52 anneal inh 61.6
COc1ccc(-c2[nH]c3ccccc3c2SCCN)cc1	GSIS activator 57
COc1ccc2nc(N3CCN(C(=O)C4COc5ccccc5O4)CC3)sc2c1 (centres undefined)	none (no result: E-sel inducer)
CN(C)S(=O)(=O)c1cccc(NS(=O)(=O)c2ccc(Cl)s2)c1	none (no result: RAD54 inh, E-sel inducer)
C/C(=N\NC(=S)Nc1cccc(C)c1)c1ccco1	AF4-AF9 inh 36.4 (no result: RAD54 inh, E-sel inducer)
C=CCN1C(=O)c2n[nH]c(COC)c2C1c1ccc(F)cc1 (centres undefined)	GSIS activator 65 (no result: RAD54 inh)
OC1CCCN(c2c3c(nc4cc(-c5cccc(Cl)c5)nn24)CCC3)C1 (centres undefined)	none (no result: AF4-AF9 inh, E-sel inducer, RAD52 anneal inh, rRNA inh HTS)
O=C(NNC(=O)c1cc(-c2ccccc2)nc2ccccc12)c1csc(N2CCOCC2)n1	rRNA inh HTS -37 (no result: RAD54 inh)
C=CCN1C(=O)c2n[nH]c(COC)c2C1c1ccc2c(c1)OCO2 (centres undefined)	none (no result: AF4-AF9 inh, RAD54 inh)
O=C(/C=C/c1cccc([N+](=O)[O-])c1)NCCSCc1ccc(Cl)cc1	rRNA inh HTS -20 (no result: RAD54 inh, E-sel inducer)
CCCNC(=O)Nc1ccc2c(c1)C(=O)N(C)[C@H]1CC[C@H](CC(=O)NCc3ccccc3)O[C@H]1CO2	none
CC(/C=C1\SC(=S)N(NC(=O)c2ccncc2)C1=O)=C\c1ccccc1	rRNA inh HTS -32
CCc1nc(N2[C@@H](C#N)[C@@H](c3ccccc3-c3ccccc3C)[C@@H]2CO)sc1C	none (no result: RAD54 inh)
O=C1[C@@H]2Cc3c([nH]c4ccccc34)C(c3ccccc3)N2C(=O)CN1C1CC1 (some centres undefined)	AF4-AF9 inh inconclusive (no result: E-sel inducer)
CCN=C1S/C(=C\c2cc(OCC)c(O)cc2Br)C(=O)N1CC	none (no result: AF4-AF9 inh, RAD54 inh, E-sel inducer, RAD52 anneal inh, rRNA inh HTS)
CCSc1nnc(NC(=O)c2csc3c2CCCC3)s1	GSIS activator 119 (no result: AF4-AF9 inh, E-sel inducer, RAD52 anneal inh, rRNA inh HTS)
O=C(N/N=C/c1ccccc1)c1cc(-c2ccc3c(c2)OCO3)n[nH]1	rRNA inh HTS -20 (no result: E-sel inducer)
O=C(CCSc1ccccc1)Nc1nccs1	none (no result: AF4-AF9 inh, RAD54 inh, E-sel inducer, RAD52 anneal inh, rRNA inh HTS)
COC(=O)c1cc(C)sc1NC(=O)C1CC(=O)NN1Cc1ccccc1 (centres undefined)	rRNA inh HTS -32 (no result: RAD54 inh, E-sel inducer)
CCC(=O)N(C)C[C@H]1Oc2cc(-c3ccc(F)cc3)ccc2S(=O)(=O)N([C@@H](C)CO)C[C@@H]1C	none
CC(C)NC(=O)Nc1ccc2c(c1)CC(=O)N([C@H](C)CO)C[C@@H](C)[C@@H](CN(C)Cc1ccc(Cl)c(Cl)c1)O2	E-sel inducer 47
COc1ccc(-c2noc(CN3CCN(c4ccccc4)CC3)n2)cc1	none
C[C@@H]1CN(C)C(=O)c2cccnc2O[C@@H]1CN(C)S(C)(=O)=O	none (no result: AF4-AF9 inh, RAD54 inh, E-sel inducer, RAD52 anneal inh)
COc1ccc(CCNC(=O)COC(=O)c2ccc(C)s2)cc1OC	GSIS activator 41.7
CC(=O)N1c2ccc(S(=O)(=O)N(C)c3cc(C)ccc3C)cc2CC1C (centres undefined)	rRNA inh HTS -29.3
C[C@H]1CN([C@@H](C)CO)C(=O)c2cc(C#CCN(C)C)cnc2O[C@@H]1CN(C)C(=O)Nc1cccc(F)c1	none
COc1ccc(C(=O)NC(=S)Nc2ccc(CN3CCCCC3)cc2)cc1Cl	rRNA inh HTS -20 (no result: RAD54 inh)
Cc1cc(OC(=O)c2ccccc2Cl)c([N+](=O)[O-])c(=O)[nH]1	none
C[C@@H]1CN([C@@H](C)CO)S(=O)(=O)c2ccc(C#Cc3cccc(F)c3)cc2O[C@H]1CN(C)C	RAD52 anneal inh 50.6
Cc1cc(OCc2ccccc2)ccc1/C(O)=C1/C(=O)C(=O)N(Cc2cccnc2)C1c1ccncc1 (centres undefined)	rRNA inh HTS -28.9 (no result: RAD54 inh)
CCOC(=O)c1c(C)nc(C)c(C(=O)OCC)c1-c1ccccc1	rRNA inh HTS -40.8 (no result: RAD54 inh, E-sel inducer)
